This is an account of results in ChEMBL document CHEMBL1154833, “Curcuminoid analogs with potent activity against Trypanosoma and Leishmania species” (Eur J Med Chem, 2010).

One assay concerns Leishmania mexicana. Briefly: Antileishmanial activity against Leishmania mexicana MNYC/BZ/62/M379 amastigotes after 48 hrs by alamar blue assay. Type of assay: functional, organism-based. In short, it runs like this: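 Axenic L. mexicana MNYC/BZ/62/M379 amastigotes kept at 33 °C under CO2 in Schneider's Drosophila medium with 20% FBS and 0.3% gentamycin. Alamar Blue fluorescence read-out.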
Background: Alamar Blue is a resazurin reagent that responds to reducing activity.

In assay [1] the test system is Trypanosoma brucei brucei. Briefly: Antitrypanosomal activity against Trypanosoma brucei brucei 427 after 48 hrs by alamar blue assay. The assay is classed as functional, organism-based.
Another assay concerns Leishmania major. In words: Antileishmanial activity against Leishmania major Friedlin promastigotes after 48 hrs by alamar blue assay. Type of assay: functional, organism-based. The gist of the method: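 L. major Friedlin promastigotes grown in HOMEM with 10% FBS at 25 °C. Alamar Blue fluorescence assay in 96-well plates. 3–6 independent experiments unless noted.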
For a further assay, the system named is HEK293. In words: Cytotoxicity against HEK293 cells after 16 hrs by alamar blue assay. The assay is classed as cell-based, Homo sapiens. In short, it runs like this:
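HEK293T cells grown in DMEM-based medium with 10% newborn bovine serum at 37 °C, 5% CO2. Doubling dilutions of compound added for 16 h, then resazurin added. Fluorescence read at emission 590 nm after a further 24 h.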

Assay [2] relates to Trypanosoma brucei brucei. In words: Antitrypanosomal activity against multidrug-resistant Trypanosoma brucei brucei B48 after 48 hrs by alamar blue assay. Type of assay: functional, organism-based. The following applies: B48, 48 h.
Assay [3] concerns Trypanosoma brucei brucei. Briefly: Antitrypanosomal activity against diminazene-resistant Trypanosoma brucei brucei deltaTbat1-KO after 48 hrs by alamar blue assay. The assay is classed as functional, organism-based.
The mark [4] stands for this setting: Leishmania mexicana, MNYC/BZ/62/M379, 48 h, read-out: EC50.
Setting [5] is: Trypanosoma brucei, 427, 48 h, read-out: EC50.
The mark [6] stands for this setting: Leishmania major, Friedlin, 48 h, read-out: EC50.
Setting [7] is: Homo sapiens, HEK293, 16 h, read-out: EC50.

A value given as a limit tells only on which side of the number the result lay.

`COc1cc(/C=C/C(=O)CC(=O)/C=C/c2ccc(OC(=O)c3ccccc3)c(OC)c2)ccc1OC(=O)c1ccccc1`: the EC50 result (with Leishmania mexicana; in assay [1]; in the assay on Leishmania major; in the assay on HEK293 (hek293)) was “ND(Insoluble)” throughout.

Regarding `COc1cc(/C=C/C(=O)CC(=O)/C=C/c2ccc(OC(=O)c3ccccc3)cc2)ccc1OC(=O)c1ccccc1`, the EC50 entry (in the assay on Leishmania mexicana; in assay [1]; with Leishmania major; in the assay on HEK293 (hek293)) was “ND(Insoluble)” in each case.

For `CCCOc1ccc(/C=C/C(=O)CC(=O)/C=C/c2ccc(OCCC)c(OC)c2)cc1OC`, the EC50 (as a rule, the concentration that produces a half-maximal response) is 34 µM in the assay with Leishmania mexicana (setting [4]); 1.3 µM in assay [1] (setting [5]); 28 µM with Leishmania major (setting [6]); 1.6 µM in assay [2]; more than 500 µM with HEK293 (setting [7]); 1.8 µM in assay [3].

Regarding `COc1cc(/C=C/C(=O)CC(=O)/C=C/c2ccc(OCC=C(C)C)c(OC)c2)ccc1O`, the EC50 in the assay on Leishmania mexicana (setting [4]) is 21 µM; in assay [1] (setting [5]) it was 1.4 µM; in the assay on Leishmania major (setting [6]), 7.6 µM; in assay [2], 2 µM; with HEK293 (setting [7]), more than 500 µM; in assay [3], 1.7 µM.

Turning to `COc1ccc(/C=C/C(=O)CC(=O)/C=C/c2ccc(O)c(OC)c2)cc1`, the EC50 with Leishmania mexicana (setting [4]) came to 38 µM; in assay [1] (setting [5]), 1.7 µM; in the assay with Leishmania major (setting [6]) it was 23 µM; in assay [2], 2.1 µM; in the assay with HEK293 (setting [7]), 79 µM; in assay [3], 2 µM.

On to `COc1ccc(/C=C/C(=O)CC(=O)/C=C/c2ccc(OC)c(OC)c2)cc1`, for which the EC50 was 61 µM in the assay on Leishmania mexicana (setting [4]); 1.6 µM in assay [1] (setting [5]); 23 µM in the assay on Leishmania major (setting [6]); 1.9 µM in assay [2]; 690 µM with HEK293 (setting [7]); 1.9 µM in assay [3].

As to `COc1ccc(/C=C/C(=O)CC(=O)/C=C/c2ccc(O)cc2)cc1`, the EC50 with Leishmania mexicana (setting [4]) worked out at 32 µM; in assay [1] (setting [5]), 8.9 µM; in the assay on Leishmania major (setting [6]), 87 µM; in assay [2], 2.9 µM; in the assay on HEK293 (setting [7]), 400 µM; in assay [3] it was 8.8 µM.

Regarding `O=C(/C=C/c1ccc(OC(=O)c2ccccc2)cc1)CC(=O)/C=C/c1ccc(OC(=O)c2ccccc2)cc1`, the EC50 result (with Leishmania mexicana; in assay [1]; in the assay on Leishmania major; in the assay on HEK293 (hek293)) was “ND(Insoluble)” throughout.

As for `COc1ccc(CCC(=O)CC(O)CCc2ccc(OC)c(OC)c2)cc1OC` (centres undefined), the half-maximal effective concentration (EC50) in the assay on Leishmania mexicana (setting [4]) is more than 100 µM; with Leishmania major (setting [6]) it was 41 µM; in the assay with HEK293 (setting [7]) it was 370 µM.

Regarding `O=C(/C=C/c1ccc(O)c(O)c1)CC(=O)/C=C/c1ccc(O)c(O)c1`, the EC50 was 12 µM in the assay on Leishmania mexicana (setting [4]); 1.8 µM in assay [1] (setting [5]); 26 µM with Leishmania major (setting [6]); 3.4 µM in assay [2]; 39 µM with HEK293 (setting [7]); 2.5 µM in assay [3].

As for `O=C(/C=C/CCc1ccc(O)c(O)c1)CCc1ccc(O)c(O)c1` [DEHYDROHIRSUTANONOL], the EC50 with Leishmania mexicana (setting [4]) was 17 µM; in assay [1] (setting [5]), 2.5 µM; in the assay with Leishmania major (setting [6]), more than 100 µM; in the assay on HEK293 (setting [7]), 220 µM; in assay [3] it was 3.2 µM.

`COc1cc(CCC(O)CC(O)CCc2ccc(O)c(OC)c2)ccc1O` (centres undefined) [OCTAHYDROCURCUMIN]: the EC50 in the assay with Leishmania mexicana (setting [4]) was more than 100 µM; in assay [1] (setting [5]) it was 78 µM; with Leishmania major (setting [6]), more than 100 µM; in assay [2] it was more than 100 µM; in assay [3], 61 µM.

In the case of `N=C(N)c1ccc(OCCCCCOc2ccc(C(=N)N)cc2)cc1` [PENTAMIDINE], the EC50 in the assay on Leishmania mexicana (setting [4]) is 16 µM; in the assay on Leishmania major (setting [6]), 3.8 µM; in assay [2] it was 0.67 µM.

As to `COc1cc(CCC(=O)CC(=O)CCc2ccc(O)cc2)ccc1O` [TETRAHYDRODEMETHOXYCURCUMIN], the 50% effective concentration (EC50) in the assay with Leishmania mexicana (setting [4]) is more than 50 µM; in assay [1] (setting [5]), 22 µM; in the assay with Leishmania major (setting [6]), more than 100 µM; in assay [2], 18 µM; in assay [3], 34 µM.
